According to ChEMBL document CHEMBL4219021, “Discovery of a Small-Molecule Degrader of Bromodomain and Extra-Terminal (BET) Proteins with Picomolar Cellular Potencies and Capable of Achieving Tumor Regression” (J Med Chem, 2018):
Each block holds one molecule with its values, some of them ahead of it. Active and inactive are the calls of the source. No cut-off for these calls is given here.

Assays:
[1] = test system: MOLM-13; experiment: Cytotoxicity against human MOLM13 cells assessed as cell growth inhibition after 4 days by WST-8 assay; assay type: functional, cell-based; settings: MOLM-13, 96 h
[2] = test system: RS4-11; experiment: Cytotoxicity against human RS4:11 cells assessed as cell growth inhibition after 4 days by WST-8 assay; assay type: functional, cell-based; settings: RS4-11, 96 h
[3] = target: T1, Protein cereblon/Bromodomain-containing protein 2/Cullin-4A (Homo sapiens) (UniProt P25440+Q96SW2+Q13619); experiment: Induction of cereblon/cullin 4A-mediated BRD2 degradation in human RS4:11 cells after 3 hrs by Western blot method; assay type: cell-based
T1 sequence (P25440 whole entry, looked up): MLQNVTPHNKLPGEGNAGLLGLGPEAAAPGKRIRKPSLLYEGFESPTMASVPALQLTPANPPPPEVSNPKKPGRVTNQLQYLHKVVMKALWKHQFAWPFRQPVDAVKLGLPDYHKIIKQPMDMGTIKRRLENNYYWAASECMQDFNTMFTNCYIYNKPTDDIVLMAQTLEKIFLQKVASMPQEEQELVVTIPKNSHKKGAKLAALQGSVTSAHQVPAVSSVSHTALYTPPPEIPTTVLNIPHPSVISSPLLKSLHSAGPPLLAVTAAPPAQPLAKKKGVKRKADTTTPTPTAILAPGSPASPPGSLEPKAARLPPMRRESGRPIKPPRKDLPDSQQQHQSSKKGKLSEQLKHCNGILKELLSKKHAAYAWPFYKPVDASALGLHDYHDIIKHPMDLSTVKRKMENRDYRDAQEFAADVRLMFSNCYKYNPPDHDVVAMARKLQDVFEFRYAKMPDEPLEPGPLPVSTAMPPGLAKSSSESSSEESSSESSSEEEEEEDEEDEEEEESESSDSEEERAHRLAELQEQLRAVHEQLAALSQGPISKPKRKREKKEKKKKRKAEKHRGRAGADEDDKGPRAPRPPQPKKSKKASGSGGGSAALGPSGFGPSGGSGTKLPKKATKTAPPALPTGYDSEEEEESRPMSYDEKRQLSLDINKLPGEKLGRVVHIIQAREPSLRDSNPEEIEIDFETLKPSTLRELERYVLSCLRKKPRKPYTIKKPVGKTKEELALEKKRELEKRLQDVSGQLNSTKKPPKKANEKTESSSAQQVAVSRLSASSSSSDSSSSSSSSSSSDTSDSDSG
T1 sequence (Q13619 whole entry, looked up): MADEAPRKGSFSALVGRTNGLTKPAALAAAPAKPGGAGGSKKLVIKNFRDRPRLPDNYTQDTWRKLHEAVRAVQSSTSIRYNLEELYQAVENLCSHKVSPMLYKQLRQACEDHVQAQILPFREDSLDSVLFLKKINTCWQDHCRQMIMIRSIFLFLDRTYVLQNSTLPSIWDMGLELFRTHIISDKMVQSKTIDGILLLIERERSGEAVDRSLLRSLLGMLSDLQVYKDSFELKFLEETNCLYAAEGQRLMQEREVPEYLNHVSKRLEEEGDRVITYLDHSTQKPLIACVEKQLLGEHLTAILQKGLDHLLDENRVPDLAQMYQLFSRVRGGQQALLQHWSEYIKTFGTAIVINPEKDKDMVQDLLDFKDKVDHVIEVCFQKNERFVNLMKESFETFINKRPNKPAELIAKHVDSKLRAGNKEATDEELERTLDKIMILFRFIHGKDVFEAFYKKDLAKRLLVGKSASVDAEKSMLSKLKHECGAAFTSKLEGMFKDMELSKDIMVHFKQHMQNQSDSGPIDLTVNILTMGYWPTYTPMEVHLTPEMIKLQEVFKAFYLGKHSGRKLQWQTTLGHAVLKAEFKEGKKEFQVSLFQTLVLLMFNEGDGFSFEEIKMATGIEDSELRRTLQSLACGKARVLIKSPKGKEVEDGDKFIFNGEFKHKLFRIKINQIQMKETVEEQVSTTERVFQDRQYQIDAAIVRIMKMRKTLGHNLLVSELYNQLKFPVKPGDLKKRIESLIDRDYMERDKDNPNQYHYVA
T1 sequence (Q96SW2 whole entry, looked up): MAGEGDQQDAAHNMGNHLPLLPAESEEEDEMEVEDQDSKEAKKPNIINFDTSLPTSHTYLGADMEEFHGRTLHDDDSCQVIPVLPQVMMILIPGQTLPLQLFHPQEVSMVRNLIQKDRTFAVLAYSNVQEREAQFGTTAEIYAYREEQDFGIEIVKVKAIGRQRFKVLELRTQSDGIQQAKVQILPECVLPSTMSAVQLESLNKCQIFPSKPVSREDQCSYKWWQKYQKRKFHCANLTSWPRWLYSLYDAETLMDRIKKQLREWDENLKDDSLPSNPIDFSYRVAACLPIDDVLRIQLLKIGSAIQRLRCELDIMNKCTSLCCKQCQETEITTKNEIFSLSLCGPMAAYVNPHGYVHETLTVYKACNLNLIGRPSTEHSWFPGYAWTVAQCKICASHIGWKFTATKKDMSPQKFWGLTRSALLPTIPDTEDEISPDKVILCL
Procedure, shortened: (§1)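 RS4;11 cells (2 × 10⁶/well) treated for 3 h at the indicated concentrations. Lysed in RIPA with protease inhibitors and immunoblotted for BRD2, BRD3 and BRD4 with specific antibodies.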

[4] = target: T2, Protein cereblon/Bromodomain-containing protein 4/Cullin-4A (Homo sapiens) (UniProt O60885+Q96SW2+Q13619); experiment: Induction of cereblon/cullin 4A-mediated BRD4 degradation in human RS4:11 cells after 3 hrs by Western blot method; assay type: cell-based
Procedure, shortened: (§2)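 Western blot of RS4;11 cells (2 × 10⁶ cells/well) in RPMI 1640 with 10% FBS, 37 °C, 5% CO₂, used within three months of thawing. Compound exposure was 3 h or 24 h at the indicated concentrations. Cells were lysed in RIPA with protease inhibitors, and BRD2, BRD3 and BRD4 were detected with specific antibodies, with GAPDH as loading control.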

[5] = target: T3, Protein cereblon/Bromodomain-containing protein 3/Cullin-4A (Homo sapiens) (UniProt Q15059+Q96SW2+Q13619); experiment: Induction of cereblon/cullin 4A-mediated BRD3 degradation in human RS4:11 cells after 3 hrs by Western blot method; assay type: cell-based; procedure, shortened: as §1
T3 sequence (Q13619 whole entry, looked up): as the sequence (Q13619 whole entry, looked up) above
T3 sequence (Q15059 whole entry, looked up): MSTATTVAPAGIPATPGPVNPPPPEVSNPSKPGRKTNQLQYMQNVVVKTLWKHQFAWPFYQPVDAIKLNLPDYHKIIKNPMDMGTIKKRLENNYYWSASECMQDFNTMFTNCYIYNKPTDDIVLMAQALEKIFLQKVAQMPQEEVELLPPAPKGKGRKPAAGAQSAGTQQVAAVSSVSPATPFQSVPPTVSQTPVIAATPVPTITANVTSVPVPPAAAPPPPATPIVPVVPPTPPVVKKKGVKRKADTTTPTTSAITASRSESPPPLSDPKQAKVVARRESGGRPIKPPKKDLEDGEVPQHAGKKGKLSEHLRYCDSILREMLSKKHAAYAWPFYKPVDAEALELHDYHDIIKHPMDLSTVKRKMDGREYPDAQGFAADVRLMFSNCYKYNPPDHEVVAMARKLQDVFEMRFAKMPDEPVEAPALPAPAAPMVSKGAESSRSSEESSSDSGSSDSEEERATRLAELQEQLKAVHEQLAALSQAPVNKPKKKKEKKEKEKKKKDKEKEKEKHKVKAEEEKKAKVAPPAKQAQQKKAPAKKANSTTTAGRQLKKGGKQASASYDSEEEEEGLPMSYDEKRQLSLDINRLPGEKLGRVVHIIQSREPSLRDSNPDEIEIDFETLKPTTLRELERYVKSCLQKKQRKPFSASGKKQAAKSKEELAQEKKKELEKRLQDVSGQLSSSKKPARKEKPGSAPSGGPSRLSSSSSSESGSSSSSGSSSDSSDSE
T3 sequence (Q96SW2 whole entry, looked up): as the sequence (Q96SW2 whole entry, looked up) above

[6] = target: T1, Protein cereblon/Bromodomain-containing protein 2/Cullin-4A (Homo sapiens); experiment: Induction of cereblon/cullin 4A-mediated BRD2 degradation in human RS4:11 cells at 30 to 300 nM after 3 hrs by Western blot method; assay type: cell-based; procedure, shortened: as §1
[7] = target: T3, Protein cereblon/Bromodomain-containing protein 3/Cullin-4A (Homo sapiens); experiment: Induction of cereblon/cullin 4A-mediated BRD3 degradation in human RS4:11 cells at 30 to 300 nM after 3 hrs by Western blot method; assay type: cell-based; procedure, shortened: as §2
[8] = target: T2, Protein cereblon/Bromodomain-containing protein 4/Cullin-4A (Homo sapiens); experiment: Induction of cereblon/cullin 4A-mediated BRD4 degradation in human RS4:11 cells at 30 to 300 nM after 3 hrs by Western blot method; assay type: cell-based; procedure, shortened: as §2
[9] = target: T3, Protein cereblon/Bromodomain-containing protein 3/Cullin-4A (Homo sapiens); experiment: Induction of cereblon/cullin 4A-mediated BRD3 degradation in human RS4:11 cells at 3 to 30 nM after 3 hrs by Western blot method; assay type: cell-based; procedure, shortened: as §2
[10] = target: T1, Protein cereblon/Bromodomain-containing protein 2/Cullin-4A (Homo sapiens); experiment: Induction of cereblon/cullin 4A-mediated BRD2 degradation in human RS4:11 cells at 3 to 30 nM after 3 hrs by Western blot method; assay type: cell-based; procedure, shortened: as §1
[11] = target: T3, Protein cereblon/Bromodomain-containing protein 3/Cullin-4A (Homo sapiens); experiment: Induction of cereblon/cullin 4A-mediated BRD3 degradation in human RS4:11 cells at 3 to 10 nM after 3 hrs by Western blot method; assay type: cell-based; procedure, shortened: as §2
[12] = target: T2, Protein cereblon/Bromodomain-containing protein 4/Cullin-4A (Homo sapiens); experiment: Induction of cereblon/cullin 4A-mediated BRD4 degradation in human RS4:11 cells at 3 to 10 nM after 3 hrs by Western blot method; assay type: cell-based; procedure, shortened: as §2
[13] = target: T1, Protein cereblon/Bromodomain-containing protein 2/Cullin-4A (Homo sapiens); experiment: Induction of cereblon/cullin 4A-mediated BRD2 degradation in human RS4:11 cells at 3 to 10 nM after 3 hrs by Western blot method; assay type: cell-based; procedure, shortened: as §1
[14] = target: T4, Bromodomain-containing protein 4 (Homo sapiens, UniProt O60885); experiment: Inhibition of FAM-labeled ZBA248 binding to recombinant N-terminal His6-tagged BRD4 bromodomain 2 (333 to 460 residues) (unknown origin) expressed in Escherichia coli Rosetta2 DE3 after 30 mins by fluorescence polarization assay
[15] = target: T5, Bromodomain-containing protein 2 (Homo sapiens, UniProt P25440); experiment: Inhibition of FAM-labeled ZBA248 binding to recombinant N-terminal His6-tagged BRD2 bromodomain 2 (349 to 460 residues) (unknown origin) expressed in Escherichia coli Rosetta2 DE3 after 30 mins by fluorescence polarization assay
T5 sequence (P25440 whole entry, the tested form may be a part): as the sequence (P25440 whole entry, looked up) above

[16] = target: T6, Bromodomain-containing protein 3 (Homo sapiens, UniProt Q15059); experiment: Inhibition of FAM-labeled ZBA248 binding to recombinant N-terminal His6-tagged BRD3 bromodomain 2 (306 to 417residues) (unknown origin) expressed in Escherichia coli Rosetta2 DE3 after 30 mins by fluorescence polarization assay
T6 sequence (Q15059 whole entry, the tested form may be a part): as the sequence (Q15059 whole entry, looked up) above

[17] = target: T5, Bromodomain-containing protein 2; experiment: Inhibition of FAM-labeled ZBA248 binding to recombinant N-terminal His6-tagged BRD2 bromodomain 1 (72 to 205 residues) (unknown origin) expressed in Escherichia coli Rosetta2 DE3 after 30 mins by fluorescence polarization assay
[18] = target: T6, Bromodomain-containing protein 3; experiment: Inhibition of FAM-labeled ZBA248 binding to recombinant N-terminal His6-tagged BRD3 bromodomain 1 (24 to 144 residues) (unknown origin) expressed in Escherichia coli Rosetta2 DE3 after 30 mins by fluorescence polarization assay
[19] = target: T4, Bromodomain-containing protein 4; experiment: Inhibition of FAM-labeled ZBA248 binding to recombinant N-terminal His6-tagged BRD4 bromodomain 1 (44 to 168 residues) (unknown origin) expressed in Escherichia coli Rosetta2 DE3 after 30 mins by fluorescence polarization assay

SMILES: CCn1nc(C2CC2)cc1Nc1nc(C(=O)NCCOCCCc2cccc3c2C(=O)N(C2CCC(=O)NC2=O)C3=O)nc2[nH]c3cc(-c4c(C)noc4C)c(OC)cc3c12 (stereo not given)
- IC50 [1]: 5.9 nM
- IC50 [2]: 0.42 nM

- Activity [3]: Dose-dependent effect
- Activity [4]: Dose-dependent effect
- Activity [5]: Dose-dependent effect
SMILES: CCn1nc(C2CC2)cc1Nc1nc(C(=O)NCCCc2cccc3c2CN(C2CCC(=O)NC2=O)C3=O)nc2[nH]c3cc(-c4c(C)noc4C)c(OC)cc3c12 (stereo not given)
- IC50 [1]: 72.3 nM
- IC50 [2]: 9.6 nM

- Activity [6]: Active
- Activity [7]: Active
- Activity [8]: Active
SMILES: Cc1sc2c(c1C)C(c1ccc(Cl)cc1)=N[C@@H](CC(=O)NCCCCNC(=O)COc1cccc3c1C(=O)N(C1CCC(=O)NC1=O)C3=O)c1nnc(C)n1-2 (stereo not given in full)
- IC50 [1]: 657 nM

- Activity [9]: Active
- Activity [10]: Active
SMILES: Cc1sc2c(c1C)C(c1ccc(Cl)cc1)=N[C@@H](CC(=O)Nc1ccc(OCCOCCOCCOCCNc3cccc4c3C(=O)N(C3CCC(=O)NC3=O)C4=O)cc1)c1nnc(C)n1-2 (stereo not given in full)

SMILES: COc1cc2c(cc1-c1c(C)noc1C)[nH]c1nc(C(=O)NCCCCCc3cccc4c3CN(C3CCC(=O)NC3=O)C4=O)ncc12 (stereo not given)
- IC50 [1]: > 1000 nM
- IC50 [2]: > 1000 nM

SMILES: CCn1nc(C2CC2)cc1Nc1nc(C(=O)NCCCCCCNc2cccc3c2C(=O)N(C2CCC(=O)NC2=O)C3=O)nc2[nH]c3cc(-c4c(C)noc4C)c(OC)cc3c12 (stereo not given)
- IC50 [1]: 3.7 nM
- IC50 [2]: 0.63 nM

SMILES: CCn1nc(C2CC2)cc1Nc1nc(C(=O)NCCCCNc2cccc3c2C(=O)N(C2CCC(=O)NC2=O)C3=O)nc2[nH]c3cc(-c4c(C)noc4C)c(OC)cc3c12 (stereo not given)
- IC50 [1]: 5 nM
- IC50 [2]: 0.45 nM

SMILES: CCn1nc(C2CC2)cc1Nc1nc(C(=O)NCCCCCc2cccc3c2C(=O)N(C2CCC(=O)NC2=O)C3=O)nc2[nH]c3cc(-c4c(C)noc4C)c(OC)cc3c12 (stereo not given)
- IC50 [1]: 2.1 nM
- IC50 [2]: 0.14 nM

- Activity [11]: Active
- Activity [12]: Active
- Activity [13]: Active
SMILES: CCn1nc(C2CC2)cc1Nc1nc(C(=O)NCCCCNC(=O)COc2cccc3c2C(=O)N(C2CCC(=O)NC2=O)C3=O)nc2[nH]c3cc(-c4c(C)noc4C)c(OC)cc3c12 (stereo not given)
- IC50 [1]: 45.5 nM
- IC50 [2]: 4.3 nM

SMILES: CCn1nc(C2CC2)cc1Nc1nc(C(=O)NCCOCCCc2cccc3c2CN(C2CCC(=O)NC2=O)C3=O)nc2[nH]c3cc(-c4c(C)noc4C)c(OC)cc3c12 (stereo not given)
- IC50 [1]: 5.4 nM
- IC50 [2]: 0.9 nM

- IC50 [14]: 630 nM
- Ki [14]: 205 nM
- IC50 [15]: 224 nM
- Ki [15]: 57.3 nM
- IC50 [16]: 189 nM
- Ki [16]: 42.4 nM
- IC50 [17]: 218 nM
- Ki [17]: 101 nM
- IC50 [18]: 294 nM
- Ki [18]: 82.1 nM
- IC50 [19]: 484 nM
- Ki [19]: 152 nM
SMILES: CNC(=O)c1ncc2c(n1)[nH]c1cc(-c3c(C)noc3C)c(OC)cc12
